Assay results collected from several papers.
Target: RAF proto-oncogene serine/threonine-protein kinase (RAF1, Homo sapiens, UniProt P04049)

Compound | observed | method | tested at | remaining binding [%]
CN(C)c1ncc(F)c(-c2cnn3ncccc23)n1 | binding |  | 1 µM | 96
Cc1nccc(COC(=O)N2C[C@@H]3[C@@H](CNC(=O)c4ccc5[nH]nnc5c4)[C@@H]3C2)n1 | cell-free assay | competition with immobilised ligand | 1 µM | 94
c1cnn2ncc(-c3ccnc(N4CCC45COC5)n3)c2c1 | binding |  | 1 µM | 73
C=CC(=O)N1CCC(C(=O)NCC(=O)N2CCN(c3nc(-c4cnc(N)nc4C(F)F)nc(N4CCOCC4)n3)CC2)CC1 | binding | competition with immobilised ligand | 1 µM | 93
O=C(NCCCN1CCOCC1)c1ccc(Nc2nccc(-c3cc4ccccc4s3)n2)cc1 | binding | competition with immobilised ligand | 1 µM | 65
CN(CCCC(F)(F)F)c1nccc(-c2cnn3ncccc23)n1 | binding |  | 1 µM | 83
O=C(NCC1CCOCC1)c1n[nH]cc1NC(=O)c1c(F)cccc1F | binding | competition with immobilised ligand | 1 µM | 58
Cc1cnn2ncc(-c3ccnc(N(C)C)n3)c2c1 | binding |  | 1 µM | 100
CN(c1ccnc(CNc2nc(Nc3ccc4c(c3)CC(=O)N4)ncc2C(F)(F)F)n1)S(C)(=O)=O | cell-free assay | competition with immobilised ligand | 1 µM | 85
O=C(NCCCN1CCOCC1)c1ccc(Nc2ncc(Cl)c(-c3ccc(Cl)s3)n2)cc1 | binding | competition with immobilised ligand | 1 µM | 89
COc1ccnn2ncc(-c3ccnc(N(C)C)n3)c12 | binding |  | 1 µM | 100
N#Cc1ccccc1CSc1nnc2c(n1)[nH]c1ccccc12 | binding | competition with immobilised ligand | 10 µM | 100
CC(C)(O)c1cncc(-c2nc3ccc(F)cc3n2C2CC2)c1 | cell-free assay | competition with immobilised ligand | 1 µM | 83
N[C@H]1CCN(c2nccc(-c3cnn4ncccc34)n2)C1 | binding |  | 1 µM | 100
C[C@@H]1CN(c2ccc3ncc(-c4ccc5[nH]nc(C6CC6)c5c4)n3n2)C[C@H](C)O1 | binding | competition with immobilised ligand | 50 nM | 100
CCN1CCN(Cc2ccc(C(=O)Nc3ccc(C)c(Oc4ccc5c(c4)CC(=O)N5)c3)cc2C(F)(F)F)CC1 | binding | competition with immobilised ligand | 1 µM | 95
Cc1c(C(=O)O)cc(-c2ccc(C3CCNCC3)cc2)c2ccc(-c3ccc(C(F)(F)F)cc3)cc12 | binding | competition with immobilised ligand | 1 µM | 80
CC(C)(C)c1ccc(-c2nc(CBr)nn2-c2cccc(O)c2)cc1 | cell-free assay | competition with immobilised ligand | 10 µM | 87
O=C(NC[C@@H]1[C@H]2CN(C(=O)OCc3cc(C(F)(F)F)cc(C(F)(F)F)c3)C[C@@H]12)c1ccc2[nH]nnc2c1 | cell-free assay | competition with immobilised ligand | 1 µM | 100
O=C(c1ccc(Nc2ncc(Cl)c(-c3ccc(Cl)s3)n2)cc1)N1CCC(N2CCCC2)CC1 | binding | competition with immobilised ligand | 1 µM | 45
COc1ccc2c(O[C@@H]3C[C@H]4C(=O)N[C@]5(C(=O)O)CC5/C=C\CCCCC[C@H](NC(=O)OC5CCCC5)C(=O)N4C3)cc(-c3csc(NC(=O)C(C)C)n3)nc2c1C (stereo partly drawn) | cell-free assay | competition with immobilised ligand | 1 µM | 95
C[C@@H]1CCN(c2nccc(-c3cnn4ncccc34)n2)C1 | binding |  | 1 µM | 100
O=C(Nc1cccnn1)N1CC(C/C=C/c2cncc(Oc3ccc(C(F)(F)F)cn3)n2)C1 | cell-free assay | competition with immobilised ligand | 1 µM | 100
CNC(=O)[C@@H]1CC[C@@H](n2c(-c3ccc4cnccc4c3)nc3ccc(C(=O)NCc4cccc(C(N)=O)c4)cc32)C1 | binding | competition with immobilised ligand | 1 µM | 82
